Experimental data published in ChEMBL document CHEMBL1681680, “Synthesis of chroman aldehydes that inhibit HIV” (Bioorg Med Chem Lett, 2011).

Legend:
[1] = system: Human immunodeficiency virus 1; experiment: Antiviral activity against HIV1 NL4-3 infected in human HeLa37 cells assessed as inhibition of viral infectivity after 40 hrs by single round infectivity assay; format: functional, organism-based; conditions: Human immunodeficiency virus 1, NL4-3, HeLa37, 40 h
Summary of the method: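 HIV-1 NL4-3 and compound mixed, then added to HeLa37 cells (5×10^4 cells/well) at MOI ~0.005. Infection maintained 40 h. Cells fixed in 75% acetone/25% water and immunostained with human anti-HIV antisera. HIV antigen-positive cells counted and normalized to controls at the same DMSO level (DMSO ≤0.5%). IC50 and IC90 taken from dose-response curves. Triplicates, three independent experiments.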

[2] = Cytotoxicity against human HeLa37 cells assessed as cell viability by ATPLite assay; format: functional; conditions: for CC50: Homo sapiens, HeLa37, read-out: LC50 (the source's name)
Summary of the method: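 HeLa37 cells plated and dosed as in the infectivity assay, compounds up to 100 μg/mL, DMSO ≤0.5%. A separate DMSO dose-response (0.05–0.5%) was run, and its effect on viability was subtracted. LC50 and LC90 taken from dose-response. Triplicates, three independent experiments.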

| Compound | IC50 [1] | IC90 [1] | CC50 [2] | LC90 [2] |
| --- | --- | --- | --- | --- |
| COc1c(C=O)c(OC)c(C(C)=O)c2c1CCC(C)(C)O2 | 55.3 µM | > 100 µM | > 100 µM | – |
| CC(=O)c1c(O)c(C=O)c2c(c1O)C=CC(C)(C)O2 | 34.6 µM | 98.2 µM | > 100 µM | – |
| CC1(C)CCc2c(O)c(C(=O)CC(=O)c3ccccc3)c(O)c(C=O)c2O1 | 40.7 µM | 86.6 µM | 84.2 µM | – |
| CC(=O)c1c(O)c(C=O)c2c(c1O)CCC(C)(C)O2 | 30.2 µM | 85 µM | 145 µM | 258 µM |
| CC(=O)c1c(O)c2c(c(C(C)=O)c1O)OC(C)(C)CC2 | > 100 µM | > 100 µM | > 100 µM | – |
| CC(=O)c1c(O)c(C=O)c(O)c2c1OC(C)(C)CC2 | 39.8 µM | 85.6 µM | > 100 µM | – |
| CC1(C)CCc2c(O)c(C=O)c(O)c(C=O)c2O1 | 77.3 µM | > 100 µM | > 100 µM | – |
